# Measurements pooled from the literature.
# pIC50, pKi: −log10 of the molar value.
# Target: Sodium-dependent serotonin transporter (SLC6A4, Homo sapiens, UniProt P31645)
Structure (SMILES),assay,setting,measurement,result
CC(C)c1nc2cc(OCCCCN3CCN(c4cccc5c4OCCO5)CC3)ccc2s1,"ligand displacement, radioligand",,pKi,6.48
CCCOC(=O)[C@@]12C[C@@H]1[C@@H](n1cnc3c(NC)nc(C#Cc4ccc(Cl)s4)nc31)[C@H](O)[C@@H]2O,"ligand displacement, radioligand",cell membranes,pKi,< 5.00
Cc1ccc2cccc(N3CCN(CCCCOc4ccc5sc(C(C)C)nc5c4)CC3)c2n1,"ligand displacement, radioligand",,pKi,6.32
CCn1c(-c2nc3cc(C(=O)N4CCC[C@@H](N)C4)cc(OC)c3n2C)cc2cccnc21,transporter uptake,,pIC50,4.40
CCCCN1CCC(COC(=O)c2ccc(N)c(OCF)c2)CC1,"cell-free assay, radioligand",,pKi,< 5.00
CC(=O)N1C[C@H](CCN2CCC(c3c[nH]c4cc(Cl)ccc34)CC2)c2ccccc21,"ligand displacement, radioligand",cell membranes,pIC50,6.44
CCn1c(-c2nc3ccc(C(=O)N4CCCC(N)C4)cc3n2C)cc2ccccc21 (stereo not shown),transporter uptake,,pIC50,4.70
CNc1nc2cc(OCCCCN3CCC(c4cccc(Cl)c4Cl)CC3)ccc2s1,"ligand displacement, radioligand",,pKi,7.21
CCC(C)C(=O)[C@]12C(=O)[C@](CC=C(C)C)(C[C@H](CC=C(C)C)[C@@]1(C)CCC=C(C)C)C(=O)C(CC=C(C)C)=C2O (stereo partly shown),"ligand displacement, radioligand",cell membranes,pKi,4.47
CCN(CC)c1ccc(C2Nc3ccc(C(=O)c4ccccc4)cc3NC3=C2C(=O)CC(C)(C)C3)cc1 (stereo not shown),"cell-free assay, radioligand",,pKi,< 5.00
